This passage reports fold shift results from PubChem BioAssay AID623874 (Vanderbilt Specialized Chemistry Center, 2012).

The target in the test is Metabotropic glutamate receptor 1 (Rattus norvegicus) (UniProt P23385). Description: off-target mGlu1 activity of candidates – cell-based, calcium flux, rat, selectivity assay for mGlu4 PAM lead optimization, SAR follow-up (AID 623874). The conditions noted are these: rat mGlu1 cells, Fluo-4 calcium flux, glutamate CRC shift; at 10 µM. In outline: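 Material: cells loaded with Fluo-4 calcium indicator dye; Medium: HEPES-buffered HBSS plus probenecid, pH 7.3; Probe or stimulus: glutamate agonist; Dosing: single test compound dose, 10 µM final; Schedule: about 2.5 min compound pre-incubation before glutamate addition; Detection: Fluo-4 calcium fluorescence.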
In general terms: Calcium flux is commonly read through the fluorescence of an indicator in the cells.

Calls of active or inactive are those of the source.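 How the source made its calls: active means glutamate fold shift at least 2 as enhancer or at most 0.5 as blocker, actives on both sides; inactive means the rest.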

Sequence of Metabotropic glutamate receptor 1 (Rattus norvegicus) (P23385 whole entry, looked up): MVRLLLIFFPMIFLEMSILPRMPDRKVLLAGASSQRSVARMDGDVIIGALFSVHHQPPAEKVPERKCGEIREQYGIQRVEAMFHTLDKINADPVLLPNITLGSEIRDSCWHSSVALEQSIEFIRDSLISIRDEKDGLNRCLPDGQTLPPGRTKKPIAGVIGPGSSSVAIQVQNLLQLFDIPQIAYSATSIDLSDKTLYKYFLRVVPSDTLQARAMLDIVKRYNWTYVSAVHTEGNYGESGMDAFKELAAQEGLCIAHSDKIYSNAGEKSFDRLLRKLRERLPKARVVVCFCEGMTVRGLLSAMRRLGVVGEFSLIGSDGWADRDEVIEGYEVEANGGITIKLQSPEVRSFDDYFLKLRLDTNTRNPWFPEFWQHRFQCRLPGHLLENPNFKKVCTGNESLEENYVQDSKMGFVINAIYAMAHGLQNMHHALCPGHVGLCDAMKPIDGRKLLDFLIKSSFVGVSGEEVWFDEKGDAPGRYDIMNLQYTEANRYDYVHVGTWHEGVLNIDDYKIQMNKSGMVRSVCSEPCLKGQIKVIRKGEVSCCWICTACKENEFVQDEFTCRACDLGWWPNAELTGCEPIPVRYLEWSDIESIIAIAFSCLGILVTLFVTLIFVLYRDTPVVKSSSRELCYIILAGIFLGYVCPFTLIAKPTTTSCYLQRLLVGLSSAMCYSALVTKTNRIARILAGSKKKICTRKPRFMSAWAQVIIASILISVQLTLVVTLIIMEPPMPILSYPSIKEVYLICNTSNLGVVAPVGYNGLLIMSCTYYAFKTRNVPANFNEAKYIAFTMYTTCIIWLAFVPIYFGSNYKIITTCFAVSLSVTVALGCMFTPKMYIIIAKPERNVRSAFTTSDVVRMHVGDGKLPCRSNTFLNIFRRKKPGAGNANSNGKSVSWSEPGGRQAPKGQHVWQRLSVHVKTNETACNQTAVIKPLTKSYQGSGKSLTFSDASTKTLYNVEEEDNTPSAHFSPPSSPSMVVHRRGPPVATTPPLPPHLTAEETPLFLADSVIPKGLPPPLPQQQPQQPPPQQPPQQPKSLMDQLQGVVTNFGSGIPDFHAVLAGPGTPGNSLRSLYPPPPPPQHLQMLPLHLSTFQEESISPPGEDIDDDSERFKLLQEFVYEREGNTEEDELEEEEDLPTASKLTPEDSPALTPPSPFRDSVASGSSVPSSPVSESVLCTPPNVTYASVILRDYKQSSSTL

With `O=C(Nc1cccc(Cl)c1)c1ccccn1`, the fold shift is 1.17 (inactive).
